PHOSPHO1 inh: PHOSPHO1 (human) inhibition; Q8TCT1; recombinant PHOSPHO1, absorbance phosphatase assay; inhibition, % at 13.3 µM; actives 1.1% (n = 290,000); in the data active = inhibition above about 60%
Target sequence (Q8TCT1 whole entry, looked up): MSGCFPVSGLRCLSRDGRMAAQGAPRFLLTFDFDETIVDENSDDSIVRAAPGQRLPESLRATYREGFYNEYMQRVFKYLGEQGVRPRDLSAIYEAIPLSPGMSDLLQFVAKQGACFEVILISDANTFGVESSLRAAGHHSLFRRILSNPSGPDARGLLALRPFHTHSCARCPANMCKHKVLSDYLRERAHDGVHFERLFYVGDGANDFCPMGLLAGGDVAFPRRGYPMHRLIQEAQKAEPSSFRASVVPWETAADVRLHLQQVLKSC
MrgX1 antagonist: antagonists of human MrgX1 receptor; B-score at 10 µM; actives 1.3% (n = 310,000); MRGX1-HEK293 calcium flux, Fluo-4, BAM8-22 antagonism; hits give low values; Q96LB2;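 active = calcium-response B-score plate-corrected more than 3 library SD below zero, starting fluorescence within 5 deviations, no agonist response on first addition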;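 also: peak minus trough fluorescence over baseline after final BAM8-22 challenge near maximal dose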
RGS4 inh: inhibitors of human RGS4 | B-score at 10 µM | actives 0.45% (n = 310,000) | HEK293 M3R/RGS4 inducible, Fluo-4 calcium flux; hits give high values; triggered by carbachol at its EC20 | P49798;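 active = B-score, a plate-corrected calcium signal, over three deviations above library mean, with baseline fluorescence within five deviations of library mean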;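 also: RGS4 expression induced by doxycycline in cells with stable M3 receptor; B-score is computed from the integrated fluorescence ratio over baseline after carbachol; higher B-score means a larger calcium signal and so more RGS4 inhibition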
Target sequence (P49798 whole entry, looked up): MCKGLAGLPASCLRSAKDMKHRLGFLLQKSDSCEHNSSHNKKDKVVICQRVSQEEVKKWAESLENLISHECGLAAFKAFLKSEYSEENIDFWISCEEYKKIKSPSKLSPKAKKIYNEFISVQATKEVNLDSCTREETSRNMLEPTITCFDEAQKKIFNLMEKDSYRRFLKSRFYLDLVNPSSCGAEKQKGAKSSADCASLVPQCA
MrgX1 agonist: agonists of human MrgX1 receptor | actives 0.44% (n = 310,000) | B-score at 10 µM | Q96LB2 | MrgX1-HEK293 cells, Fluo-4 calcium fluorescence, agonist mode; hits give high values;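 active = calcium response B-score plate-corrected fluorescence ratio at least 3 library SD, with starting fluorescence B-score inside 5 SD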
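System – MrgX1-expressing HEK293 cells · Incubation – cells plated overnight, dye loaded 0.5 h 37 °C, 0.5 h room temperature · Technique – kinetic Fluo-4 NW fluorescence of intracellular calcium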
MrgX1 allo act: human MrgX1 positive allosteric modulation, primary screen; B-score at 10 µM; Q96LB2; actives 0.63% (n = 310,000); MrgX1-HEK293, Fluo-4 calcium flux, FDSS; hits give high values;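 active = plate-corrected calcium response at least 3 library SD above typical, normal starting fluorescence, not activating the receptor alone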;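 also: compound read alongside a low EC10 to EC30 dose of BAM8-22 agonist; peak minus trough fluorescence over baseline measured at the second addition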
RGS4 pot: RGS4 potentiation or activation. B-score at 10 µM. AID 463111. actives 0.92% (n = 310,000). HEK293 M3R/inducible RGS4, carbachol calcium flux Fluo4; hits give low values;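 active = B-score of the integrated calcium signal more than 4 SD below the library mean, with starting fluorescence not abnormally high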;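 also: negative B-score means reduced calcium response which marks RGS4 activation or potentiation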
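System: HEK293 FlpIn-TREx cells, stable M3R, doxycycline-inducible RGS4. Timing: overnight RGS4 induction, 30 min dye load 37 °C, 20 min compound RT. Also added: carbachol, ECmax concentration. Measured by: Fluo4 fluorescence kinetic imaging of calcium. Evaluation: integrated calcium ratio converted to B score.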
RGS4 act valid: RGS4 activation, validation assay. shares compounds with RGS4 pot. HEK293 M3R/RGS4 inducible, carbachol calcium flux Fluo4. inhibition, % at 10 µM. actives 89% (n = 1,100);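 active = inhibition above 3 SD of the buffer control wells, cut at about 41% in these data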;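 also: signal is the integrated peak-minus-minimum Fluo4 fluorescence over baseline ratio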
M3R Ca counter: activity in cells without induced RGS4 expression; shares compounds with RGS4 pot; HEK293 M3R non-induced RGS4, Fluo4 calcium flux; after carbachol challenge at its EC90; inhibition, % at 10 µM; actives 82% (n = 1,100); AID 602283;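 active = inhibition exceeding 3 SD of buffer-only control wells, cut at about 26% in these data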;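 also: percent drop in integrated peak-minus-baseline over baseline Fluo4 ratio after carbachol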
A number is an active result; – = inactive; · = no result shown. Rows were chosen to be rich in hits. Some 4.5% of all compounds tested hit in one or more screens of this group.

SMILES	PHOSPHO1 inh	MrgX1 antagonist	RGS4 inh	MrgX1 agonist	MrgX1 allo act	RGS4 pot	RGS4 act valid	M3R Ca counter
CC(C)NC(=O)CN1CCN(Cc2nc(C(c3ccccc3)c3ccccc3)no2)CC1	–	–	–	–	–	-7.6	92	58
Cn1c(-c2ccc3c(c2)OCO3)cnc1NCc1cccc(Cl)c1	–	–	–	–	–	-8.9	86	44
CN(C)CCCN(C(=O)c1ccc(S(=O)(=O)N2CCc3ccccc3C2)cc1)c1nc2ccc(F)cc2s1	–	–	–	–	–	–	·	·
C=CCOc1ccc2c(OC)c3ccoc3nc2c1OC	–	–	–	–	–	–	·	·
CN1C(C(=O)N2CCc3ccccc3C2)=CC(c2ccc(F)cc2)=NS1(=O)=O	–	–	–	–	–	–	·	·
CCc1nc(SCC(=O)N2CCCC2)c2c(=O)n(C)c(=O)n(C)c2n1	–	–	–	–	–	–	·	·
Nc1nnc(SCc2ccccc2Cl)s1	–	–	–	–	–	–	·	·
O=C(O)CCc1ccc(-c2ccc(Cl)cc2)o1	–	–	–	–	–	–	·	·
O=S(=O)(c1ccc(N2CC=C(c3ccccc3)CC2)nc1)N1CCCC1	–	–	–	–	–	-9.3	54	–
COc1ccc(NC(=O)CS(=O)CC(=O)Nc2cccnc2)cc1 (stereo not drawn)	–	–	–	–	–	–	·	·
COc1ccc(C(=O)C2CCCN(C3Cc4ccccc4C3)C2)cc1OC (stereo not drawn)	–	–	–	–	–	-8.6	86	46
O=C(C[n+]1cc(-c2ccc(Cl)c(Cl)c2)n2c1CCC2)N1c2ccccc2Sc2ccccc21	–	–	–	–	–	-11	93	95
NC(=O)CCN1CCN(Cc2nc(C(c3ccccc3)c3ccccc3)no2)CC1	–	–	–	–	–	-8.7	92	58
CC1CCN(CC(=O)Nc2ccccc2-c2ccccc2)CC1	–	–	–	–	–	-9.1	92	61
O=S1(=O)[C@H]2C[C@@H]3C=C[C@]2(CN1Cc1ccc(C(F)(F)F)cc1)O3	–	–	–	–	–	–	·	·
CN1/C(=C/C=C(C#N)C#N)C(C)(C)c2ccccc21	–	–	–	–	–	-7.8	88	82
Clc1ccc(OCCCCCN2CCCC2)c(Br)c1	–	–	–	–	–	-8	89	84
O=C(C1CCCN(C2CC(=O)N(c3ccc(Cl)cc3)C2=O)C1)N1CCCC1 (stereo not drawn)	–	–	–	–	–	–	·	·
COc1cc(C2C(C(=O)c3cc4ccccc4o3)=C(O)C(=O)N2CCN2CCOCC2)ccc1OCCC(C)C (stereo not drawn)	·	·	–	·	·	–	·	·
Cc1cc(C)cc(NC(=O)c2ccc(Cn3nc(C)c(Cl)c3C)o2)c1	–	–	–	–	–	-12	70	64
C=CCn1c(C(O)c2ccccc2)nc2ccccc21 (stereo not drawn)	–	–	–	–	–	–	·	·
CCN(CC)CCCN(C(=O)c1cccs1)c1nc(-c2ccc(OC)cc2)cs1	–	–	–	–	–	-11	90	31
Cc1ccccc1C1c2[nH]c3ccccc3c2CCN1CCCn1cccn1 (stereo not drawn)	–	–	–	–	–	-7.7	93	91
O=C(c1ccc2c(c1)OCO2)N1CCN(c2ccc(Cl)cc2)CC1	–	–	–	–	–	–	·	·
O=C(CSc1nc2ccccc2n1CC(=O)N1CCOCC1)N1CCCC1	–	–	–	–	–	–	·	·
Cc1cc(C)c(S(=O)(=O)n2ccc3ccccc32)c(C)c1	–	–	–	–	–	-9.5	76	29
CCCNC(=O)c1ccccc1NC(=O)Nc1ccccc1C	–	–	·	–	–	·	·	·
CCOC(=O)c1cc2c(ccn2C)n1Cc1ccccc1C	–	–	–	–	–	-8.8	84	40
CCCC1=Nc2cc(C(=O)NCCN3CCOCC3)ccc2Sc2ccc(C)cc21	–	–	–	–	–	–	·	·
